{"data": "Published values collected from several papers", "target": "Mitogen-activated protein kinase 3 (MAPK3, Homo sapiens, UniProt P27361)", "note": "Protocols differ between the studies behind these lines."}
{"Compound": "O=C(NCCCN1CCOCC1)c1ccc(Nc2nccc(-c3cc4ccccc4s3)n2)cc1", "read-out": "binding", "method": "competition with immobilised ligand", "tested at": "1 µM", "remaining binding": "100%"}
{"Compound": "CNC(=O)[C@@H]1CC[C@@H](n2c(-c3ccc4cnccc4c3)nc3ccc(C(=O)NCc4cccc(C(N)=O)c4)cc32)C1", "read-out": "binding", "method": "competition with immobilised ligand", "tested at": "1 µM", "remaining binding": "100%"}
{"Compound": "COCCOc1nc(-c2ccc(Cl)nc2)nc2c1CN(C(=O)c1ncn3ccccc13)CC2", "read-out": "cell-free assay", "method": "competition with immobilised ligand", "tested at": "0.1 µM", "remaining binding": "89%"}
{"Compound": "O=C(c1ccc(Nc2nccc(-c3cc4ccccc4s3)n2)cc1)N1CCC(N2CCCC2)CC1", "read-out": "binding", "method": "competition with immobilised ligand", "tested at": "1 µM", "remaining binding": "100%"}
{"Compound": "F[C@@H]1CCN(c2nccc(-c3cnn4ncccc34)n2)C1", "read-out": "binding", "tested at": "1 µM", "remaining binding": "85%"}
{"Compound": "O=C(c1ccc(Nc2ncc(Cl)c(-c3cc4ccccc4s3)n2)cc1)N1CCC(N2CCCC2)CC1", "read-out": "binding", "method": "competition with immobilised ligand", "tested at": "1 µM", "remaining binding": "97%"}
{"Compound": "O=C(Nc1c[nH]nc1C(=O)NC1CCNCC1)c1cc(F)cc(F)c1", "read-out": "binding", "method": "competition with immobilised ligand", "tested at": "1 µM", "remaining binding": "100%"}
{"Compound": "Cc1cnn2ncc(-c3ccnc(N(C)C)n3)c2c1", "read-out": "binding", "tested at": "1 µM", "remaining binding": "100%"}
{"Compound": "C[C@@H]1CN(c2ccc3ncc(-c4ccc5[nH]nc(C6CC6)c5c4)n3n2)C[C@H](C)O1", "read-out": "binding", "method": "competition with immobilised ligand", "tested at": "0.5 µM", "remaining binding": "100%"}
{"Compound": "CN(C)c1nccc(-c2cnc3ncccn23)n1", "read-out": "binding", "tested at": "1 µM", "remaining binding": "100%"}
{"Compound": "Nc1ncc2c(n1)-c1c([nH]c3ccc(C#CC4CC4)cc13)CCCC2", "read-out": "binding", "method": "competition with immobilised ligand", "tested at": "1 µM", "remaining binding": "100%"}
{"Compound": "FC(F)(F)Oc1cccc(-c2cnc3ccc(-c4ccncc4)nn23)c1", "read-out": "cell-free assay", "method": "competition with immobilised ligand", "tested at": "5 µM", "remaining binding": "88%"}
{"Compound": "CC(=O)C1=C(C)N(c2cccc(C(F)(F)F)c2)C(=O)N[C@@H]1c1ccc(C#N)nc1", "read-out": "cell-free assay", "method": "competition with immobilised ligand", "tested at": "1 µM", "remaining binding": "97.1%"}
{"Compound": "N[C@H]1CCN(c2nccc(-c3cnn4ncccc34)n2)C1", "read-out": "binding", "tested at": "1 µM", "remaining binding": "91%"}
{"Compound": "C[C@H](c1cccc(C#N)c1)n1cc(Cl)cc(C(N)=O)c1=N", "read-out": "cell-free assay", "method": "competition with immobilised ligand", "tested at": "1 µM", "remaining binding": "97%"}
{"Compound": "C[C@@H]1CCN(c2nccc(-c3cnn4ncccc34)n2)C1", "read-out": "binding", "tested at": "1 µM", "remaining binding": "83%"}
{"Compound": "Cc1c(NC(=O)c2cc(C(N)=O)nc3cc(F)ccc23)c(C(F)(F)F)nn1Cc1ccc(C(C)(C)C)cc1", "read-out": "cell-free assay", "method": "competition with immobilised ligand", "tested at": "1 µM", "remaining binding": "100%"}
{"Compound": "CC1CCCN1c1nccc(-c2cnn3ncccc23)n1 (centres unmarked)", "read-out": "binding", "tested at": "1 µM", "remaining binding": "86%"}
{"Compound": "COc1cc(-c2cn(C3CCc4ccccc4N(CC(F)(F)F)C3=O)nn2)ccc1-n1ccc(C)n1 (centres unmarked)", "read-out": "cell-free assay", "method": "competition with immobilised ligand", "tested at": "1 µM", "remaining binding": "100%"}
{"Compound": "CC(C)(C)c1ccc(-c2nc(CBr)nn2-c2cccc(O)c2)cc1", "read-out": "cell-free assay", "method": "competition with immobilised ligand", "tested at": "10 µM", "remaining binding": "91%"}
{"Compound": "O=C(Nc1cccnn1)N1CC(C/C=C/c2cncc(Oc3ccc(C(F)(F)F)cn3)n2)C1", "read-out": "cell-free assay", "method": "competition with immobilised ligand", "tested at": "1 µM", "remaining binding": "99%"}
{"Compound": "C[C@@H](c1ccc(-n2cnc3c(N)ncnc32)cc1)N1CCc2nn(C)c(Cc3ccccc3)c2C1=O", "read-out": "binding", "method": "competition with immobilised ligand", "tested at": "0.1 µM", "remaining binding": "100%"}
{"Compound": "CO[C@@H](C)c1c(Nc2ccc([C@H](N(C)C(=O)C3CCS(=O)(=O)CC3)C(F)(F)F)cc2)cnc2cc(Cl)nn12", "read-out": "cell-free assay", "method": "competition with immobilised ligand", "tested at": "1 µM", "remaining binding": "100%"}
{"Compound": "CN(CCCC(F)(F)F)c1nccc(-c2cnn3ncccc23)n1", "read-out": "binding", "tested at": "1 µM", "remaining binding": "97%"}
{"Compound": "N#Cc1ccccc1CSc1nnc2c(n1)[nH]c1ccccc12", "read-out": "binding", "method": "competition with immobilised ligand", "tested at": "10 µM", "remaining binding": "89%"}
{"Compound": "Cn1cc(Cl)c2c(Oc3c(F)cc(Nc4cc(Cl)nc(N)n4)cc3F)ccnc21", "read-out": "cell-free assay", "method": "competition with immobilised ligand", "tested at": "0.1 µM", "remaining binding": "98%"}
